Results: ChEMBL document CHEMBL4689842, “EUbOPEN Chemogenomics Library wave 1” (2021)
Several values for one entry are separate records, joined by “and”; a condition that tells them apart may be missing. Equal values may be shown once.

Columns and labels:
Format in all cases: toxicity, cell-based
[1] = tested on: Fibroblast; assay: Multiplex assay against human fibroblast; conditions: 1 µM, compound concentration 1 uM
Outline: (§1)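 Values for tubulin, mitochondrial-mass and membrane-permeability phenotypes are per cents of cells with healthy nuclei. These cells were identified by CellPathfinder machine-learning gating of live cells that had been stained at seeding with Hoechst33342, BioTracker Green Microtubule Cytoskeleton Dye, MitoTracker Red and Annexin V Alexa Fluor 680 and imaged on a CQ1 microscope at 37°C and 5% CO2 after compound addition. The gating first set Hoechst high-intensity objects apart from normal cells, then split normal cells into healthy, pyknosed or fragmented nuclei, and pyknosed cells into mitotic or apoptotic.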

[2] = tested on: HEK-293T; assay: Multiplex assay against HEK293T; conditions: human, 1 µM, compound concentration 1 uM; outline: as §1
[3] = tested on: U2OS; assay: Multiplex assay against U2OS; conditions: human, 1 µM, compound concentration 1 uM; outline: as §1
[4] = tested on: HEK-293T; assay: Incucyte cell viability with HEK293T; conditions: human, 10 µM, compound concentration 10 uM; also: filed as whole numbers so only -1 and 0 and 1 occur
[5] = tested on: Fibroblast; assay: Incucyte cell viability with human fibroblast; conditions: 10 µM, compound concentration 10 uM; also: filed as whole numbers so only -1 and 0 and 1 occur
[6] = tested on: U2OS; assay: Incucyte cell viability with U2OS; conditions: human, 10 µM, compound concentration 10 uM; also: filed as whole numbers so only -1 and 0 and 1 occur
[7] = 6 h, replicate number 1, timepoint 6 hours
[8] = 12 h, replicate number 1, timepoint 12 hours
[9] = 18 h, replicate number 1, timepoint 18 hours
[10] = 24 h, replicate number 1, timepoint 24 hours

SMILES: FC(F)c1nc2ccccc2n1-c1nc(N2CCOCC2)nc(N2CCOCC2)n1 [ZSTK-474]
- Population Apoptotic (%) ([1]; 12 h, replicate 1): 75% and 78%
- Population Fragmented Nuclei (%) ([1]; 12 h, replicate 1): 31% and 20%
- Population Healthy Nuclei (%) ([1]; 12 h, replicate 1): 54% and 67%
- Population Hoechst High Intensity Objects (%) ([1]; 12 h, replicate 1): 15% and 11%
- Population Mitochondria Different-Phenotype (%) ([1]; 12 h, replicate 1): 3% and 1%
- Population Mitotic Cells (%) ([1]; 12 h, replicate 1): 25% and 21%
- Population Normal (%) ([1]; 12 h, replicate 1): 84% and 88%
- Population Pyknosed Nuclei (%) ([1]; 12 h, replicate 1): 14% and 11%
- Total Cell Count ([1]; 12 h, replicate 1): 268 and 222
- Population Fragmented Nuclei (%) ([1]; 12 h, replicate 2): 71% and 55%
- Population Healthy Nuclei (%) ([1]; 12 h, replicate 2): 26% and 37%
- Population Hoechst High Intensity Objects (%) ([1]; 12 h, replicate 2): 40% and 37%
- Population Membrane Permeable-Phenotype (%) ([1]; 12 h, replicate 2): 0% and 6%
- Population Mitochondria Different-Phenotype (%) ([1]; 12 h, replicate 2): 14% and 26%
- Population Mitotic Cells (%) ([1]; 12 h, replicate 2): 100% and 66%
- Population Normal (%) ([1]; 12 h, replicate 2): 59% and 62%
- Total Cell Count ([1]; 12 h, replicate 2): 88 and 64
- Population Apoptotic (%) ([1]; 24 h, replicate 1): 63% and 76%
- Population Fragmented Nuclei (%) ([1]; 24 h, replicate 1): 24% and 22%
- Population Healthy Nuclei (%) ([1]; 24 h, replicate 1): 61% and 64%
- Population Hoechst High Intensity Objects (%) ([1]; 24 h, replicate 1): 12%
- Population Membrane Permeable-Phenotype (%) ([1]; 24 h, replicate 1): 3% and 1%
- Population Mitotic Cells (%) ([1]; 24 h, replicate 1): 36% and 24%
- Population Normal (%) ([1]; 24 h, replicate 1): 87%
- Population Pyknosed Nuclei (%) ([1]; 24 h, replicate 1): 14% and 12%
- Population Tubulin-Different-Phenotype (%) ([1]; 24 h, replicate 1): 18% and 0%
- Total Cell Count ([1]; 24 h, replicate 1): 235 and 226
- Population Apoptotic (%) ([1]; 24 h, replicate 2): 0%
- Population Fragmented Nuclei (%) ([1]; 24 h, replicate 2): 72% and 63%
- Population Healthy Nuclei (%) ([1]; 24 h, replicate 2): 23% and 34%
- Population Hoechst High Intensity Objects (%) ([1]; 24 h, replicate 2): 40% and 33%
- Population Membrane Permeable-Phenotype (%) ([1]; 24 h, replicate 2): 8% and 7%
- Population Mitochondria Different-Phenotype (%) ([1]; 24 h, replicate 2): 8% and 23%
- Population Mitotic Cells (%) ([1]; 24 h, replicate 2): 100%
- Population Normal (%) ([1]; 24 h, replicate 2): 60% and 66%
- Population Pyknosed Nuclei (%) ([1]; 24 h, replicate 2): 3% and 2%
- Total Cell Count ([1]; 24 h, replicate 2): 85 and 57
- Population Apoptotic (%) ([2]; 12 h, replicate 1): 22% and 20%
- Population Fragmented Nuclei (%) ([2]; 12 h, replicate 1): 18% and 14%
- Population Healthy Nuclei (%) ([2]; 12 h, replicate 1): 59% and 50%
- Population Hoechst High Intensity Objects (%) ([2]; 12 h, replicate 1): 16% and 20%
- Population Membrane Permeable-Phenotype (%) ([2]; 12 h, replicate 1): 7% and 5%
- Population Mitochondria Different-Phenotype (%) ([2]; 12 h, replicate 1): 6% and 13%
- Population Mitotic Cells (%) ([2]; 12 h, replicate 1): 77% and 79%
- Population Normal (%) ([2]; 12 h, replicate 1): 83% and 79%
- Population Pyknosed Nuclei (%) ([2]; 12 h, replicate 1): 22% and 35%
- Total Cell Count ([2]; 12 h, replicate 1): 600 and 593
- Population Apoptotic (%) ([2]; 12 h, replicate 2): 18% and 16%
- Population Fragmented Nuclei (%) ([2]; 12 h, replicate 2): 5% and 9%
- Population Healthy Nuclei (%) ([2]; 12 h, replicate 2): 86% and 85%
- Population Membrane Permeable-Phenotype (%) ([2]; 12 h, replicate 2): 4% and 3%
- Population Mitotic Cells (%) ([2]; 12 h, replicate 2): 81% and 83%
- Population Normal (%) ([2]; 12 h, replicate 2): 90% and 97%
- Population Pyknosed Nuclei (%) ([2]; 12 h, replicate 2): 8% and 4%
- Total Cell Count ([2]; 12 h, replicate 2): 1084 and 1487
- Population Apoptotic (%) ([2]; 24 h, replicate 1): 28% and 17%
- Population Fragmented Nuclei (%) ([2]; 24 h, replicate 1): 16% and 15%
- Population Healthy Nuclei (%) ([2]; 24 h, replicate 1): 54% and 72%
- Population Hoechst High Intensity Objects (%) ([2]; 24 h, replicate 1): 19% and 13%
- Population Membrane Permeable-Phenotype (%) ([2]; 24 h, replicate 1): 8%
- Population Mitotic Cells (%) ([2]; 24 h, replicate 1): 71% and 82%
- Population Normal (%) ([2]; 24 h, replicate 1): 80% and 86%
- Population Pyknosed Nuclei (%) ([2]; 24 h, replicate 1): 28% and 11%
- Total Cell Count ([2]; 24 h, replicate 1): 526 and 650
- Population Apoptotic (%) ([2]; 24 h, replicate 2): 12% and 13%
- Population Fragmented Nuclei (%) ([2]; 24 h, replicate 2): 11% and 31%
- Population Healthy Nuclei (%) ([2]; 24 h, replicate 2): 79% and 66%
- Population Hoechst High Intensity Objects (%) ([2]; 24 h, replicate 2): 11% and 4%
- Population Membrane Permeable-Phenotype (%) ([2]; 24 h, replicate 2): 10% and 6%
- Population Mitotic Cells (%) ([2]; 24 h, replicate 2): 87% and 86%
- Population Normal (%) ([2]; 24 h, replicate 2): 88% and 95%
- Total Cell Count ([2]; 24 h, replicate 2): 1133 and 2662
- Population Fragmented Nuclei (%) ([3]; 12 h, replicate 1): 3%
- Population Healthy Nuclei (%) ([3]; 12 h, replicate 1): 89% and 87%
- Population Hoechst High Intensity Objects (%) ([3]; 12 h, replicate 1): 4% and 3%
- Population Membrane Permeable-Phenotype (%) ([3]; 12 h, replicate 1): 18% and 7%
- Population Mitotic Cells (%) ([3]; 12 h, replicate 1): 56% and 88%
- Population Normal (%) ([3]; 12 h, replicate 1): 95% and 96%
- Population Pyknosed Nuclei (%) ([3]; 12 h, replicate 1): 7% and 6%
- Population Tubulin-Different-Phenotype (%) ([3]; 12 h, replicate 1): 13% and 23%
- Total Cell Count ([3]; 12 h, replicate 1): 134 and 206
- Population Fragmented Nuclei (%) ([3]; 12 h, replicate 2): 8% and 5%
- Population Healthy Nuclei (%) ([3]; 12 h, replicate 2): 85%
- Population Hoechst High Intensity Objects (%) ([3]; 12 h, replicate 2): 14% and 10%
- Population Membrane Permeable-Phenotype (%) ([3]; 12 h, replicate 2): 21% and 13%
- Population Mitochondria Different-Phenotype (%) ([3]; 12 h, replicate 2): 9% and 18%
- Population Mitotic Cells (%) ([3]; 12 h, replicate 2): 83% and 28%
- Population Normal (%) ([3]; 12 h, replicate 2): 85% and 89%
- Population Pyknosed Nuclei (%) ([3]; 12 h, replicate 2): 5%
- Population Tubulin-Different-Phenotype (%) ([3]; 12 h, replicate 2): 20% and 35%
- Total Cell Count ([3]; 12 h, replicate 2): 147 and 107
- Population Healthy Nuclei (%) ([3]; 24 h, replicate 1): 90%
- Population Hoechst High Intensity Objects (%) ([3]; 24 h, replicate 1): 2%
- Population Mitochondria Different-Phenotype (%) ([3]; 24 h, replicate 1): 4% and 12%
- Population Normal (%) ([3]; 24 h, replicate 1): 97%
- Population Pyknosed Nuclei (%) ([3]; 24 h, replicate 1): 4% and 3%
- Population Tubulin-Different-Phenotype (%) ([3]; 24 h, replicate 1): 12% and 25%
- Total Cell Count ([3]; 24 h, replicate 1): 190 and 236
- Population Apoptotic (%) ([3]; 24 h, replicate 2): 28% and 50%
- Population Fragmented Nuclei (%) ([3]; 24 h, replicate 2): 4% and 6%
- Population Healthy Nuclei (%) ([3]; 24 h, replicate 2): 89%
- Population Hoechst High Intensity Objects (%) ([3]; 24 h, replicate 2): 11% and 4%
- Population Membrane Permeable-Phenotype (%) ([3]; 24 h, replicate 2): 20% and 11%
- Population Mitochondria Different-Phenotype (%) ([3]; 24 h, replicate 2): 9% and 20%
- Population Mitotic Cells (%) ([3]; 24 h, replicate 2): 71% and 50%
- Population Normal (%) ([3]; 24 h, replicate 2): 88% and 95%
- Population Pyknosed Nuclei (%) ([3]; 24 h, replicate 2): 5%
- Population Tubulin-Different-Phenotype (%) ([3]; 24 h, replicate 2): 20% and 36%
- Total Cell Count ([3]; 24 h, replicate 2): 188 and 114
- Growth Rate [4, 7]: 0
- Growth Rate [4, 8]: 0
- Growth Rate [4, 9]: 0
- Growth Rate [4, 10]: 0
- Growth Rate ([5]; 0 h, replicate number 2, timepoint 0 hours): 0
- Growth Rate [5, 7]: 0
- Growth Rate [5, 8]: 0
- Growth Rate [5, 9]: 0
- Growth Rate [5, 10]: 0
- Growth Rate ([6]; 0 h, replicate number 1, timepoint 0 hours): 1
- Growth Rate [6, 7]: 1
- Growth Rate [6, 8]: 1
- Growth Rate ([6]; 12 h, replicate number 2, timepoint 12 hours): 0
- Growth Rate [6, 9]: 0
- Growth Rate [6, 10]: 0
